# Data reported in ChEMBL document CHEMBL4052679, “Design, synthesis and biological evaluation of novel indolin-2-ones as potent anticancer compounds” (Bioorg Med Chem Lett, 2017).
# Active and inactive are the calls of the source. The calls are words filed in the database; no cut-off is given here.
# Tests used:
# HCT-116 [1] = assay: Growth inhibition of human HCT116 cells at 10 uM incubated for 3 days by MTT assay
# A2780 [2] = assay: Growth inhibition of human A2780 cells incubated for 3 days by MTT assay; details: A2780, 72 h
# [3] = target: Cyclin-dependent kinase 2/cyclin E1 (Homo sapiens) (UniProt P24864+P24941); assay: Inhibition of CDK2/Cyclin E1 (unknown origin) at 10 uM; assay type: protein-complex assay
# BGC-823 [4] = assay: Growth inhibition of human BGC823 cells at 10 uM incubated for 3 days by MTT assay
# NCI-H1650 [5] = assay: Growth inhibition of human NCI-H1650 cells incubated for 3 days by MTT assay; details: NCI-H1650, 72 h
# HepG2 [6] = assay: Growth inhibition of human HepG2 cells incubated for 3 days by MTT assay; details: HepG2, 72 h
# [7] = target: CDK9/cyclin T1 (Homo sapiens) (UniProt O60563+P50750); assay: Inhibition of CDK9/Cyclin T1 (unknown origin) at 10 uM; assay type: protein-complex assay
# BGC-823 [8] = assay: Growth inhibition of human BGC823 cells incubated for 3 days by MTT assay; details: BGC-823, 72 h
# HCT-116 [9] = assay: Growth inhibition of human HCT116 cells incubated for 3 days by MTT assay; details: HCT-116, 72 h
# HepG2 [10] = assay: Growth inhibition of human HepG2 cells at 10 uM incubated for 3 days by MTT assay
# A2780 [11] = assay: Growth inhibition of human A2780 cells at 10 uM incubated for 3 days by MTT assay
# NCI-H1650 [12] = assay: Growth inhibition of human NCI-H1650 cells at 10 uM incubated for 3 days by MTT assay
# MDA-MB-231 [13] = assay: Growth inhibition of human MDA-MB-231 cells incubated for 3 days by SRB assay; assay type: functional, cell-based; details: MDA-MB-231, 72 h
# [14] = Growth inhibition of human KBVIN cells incubated for 3 days by SRB assay; assay type: functional, cell-based; details: 72 h
# A549 = assay: Growth inhibition of human A549 cells incubated for 3 days by SRB assay; assay type: functional, cell-based; details: A549, 72 h
# MDA-MB-231 [15] = assay: Induction of cell cycle arrest in human MDA-MB-231 cells assessed as increase in accumulation at subG1 phase at 5 times IC50 incubated for 24 hrs by propidium iodide staining based flow cytometry; assay type: functional
# Outline: (§1)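 MDA-MB-231 cells exposed 24 h. Combretastatin A-4 at 200 nM served as reference for G2/M arrest. Cells were then fixed, stained with propidium iodide, and phase distribution was read on a flow cytometer.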
# KB = assay: Growth inhibition of human KB cells incubated for 3 days by SRB assay; assay type: functional, cell-based; details: 72 h
# MCF7 = assay: Growth inhibition of human MCF7 cells incubated for 3 days by SRB assay; assay type: functional, cell-based; details: MCF7, 72 h
# MDA-MB-231 [16] = assay: Induction of cell cycle arrest in human MDA-MB-231 cells assessed as increase in accumulation at G2/M phase at 5 times IC50 incubated for 24 hrs by propidium iodide staining based flow cytometry; assay type: functional
# Outline: as §1
# Homo sapiens = organism: Homo sapiens; assay: Induction of microtubule destabilization in human MDA-MB-231 cells at 5 times IC50 incubated for 24 hrs by fluorescent microscopy; assay type: cell-based
# Outline: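 MDA-MB-231 cells treated 24 h alongside a DMSO control. Cells were fixed and immunostained for α-tubulin and phosphorylated histone H3, with DAPI for DNA. The microtubule network was judged in interphase cells (phospho-H3-negative) by confocal fluorescence microscopy with ×63 or ×40 objectives.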
IC50 (A2780 [2]),inhibition [3],IC50 (NCI-H1650 [5]),IC50 (HepG2 [6]),inhibition [7],IC50 (BGC-823 [8]),IC50 (HCT-116 [9]),IC50 (MDA-MB-231 [13]),IC50 (A549),IC50 (KB),IC50 (MCF7),Compound,growth inhibition (GI) (HCT-116 [1]),growth inhibition (GI) (BGC-823 [4]),growth inhibition (GI) (HepG2 [10]),growth inhibition (GI) (A2780 [11]),growth inhibition (GI) (NCI-H1650 [12]),IC50 [14],Activity (MDA-MB-231 [15]),Activity (MDA-MB-231 [16]),Activity (Homo sapiens)
4460 nM,inactive,7560 nM,5370 nM,inactive,–,–,–,–,–,–,CN1CCN(c2cccc(N/C=C3\C(=O)Nc4ccc(NC(=O)c5ccc[nH]5)cc43)c2)CC1,inactive,inactive,–,–,–,–,–,–,–
2170 nM,inactive,2840 nM,3120 nM,inactive,6420 nM,1380 nM,–,–,–,–,O=C1Nc2ccc(F)cc2/C1=C\C(=O)c1ccc[nH]1,–,–,–,–,–,–,–,–,–
2080 nM,inactive,1270 nM,2110 nM,inactive,9440 nM,860 nM,–,–,–,–,O=C1Nc2ccccc2/C1=C\C(=O)c1c[nH]c2ccccc12,–,–,–,–,–,–,–,–,–
30 nM,–,70 nM,20 nM,–,1 nM,30 nM,–,–,–,–,CC(=O)O[C@H]1C(=O)[C@@]2(C)[C@H]([C@H](OC(=O)c3ccccc3)[C@]3(O)C[C@H](OC(=O)[C@H](O)[C@@H](NC(=O)c4ccccc4)c4ccccc4)C(C)=C1C3(C)C)[C@]1(OC(C)=O)CO[C@@H]1C[C@@H]2O [PACLITAXEL],–,–,–,–,–,–,–,–,–
–,inactive,–,–,inactive,–,–,–,–,–,–,O=C1Nc2ccc(F)cc2/C1=C\C(=O)c1cnccn1,inactive,inactive,inactive,inactive,inactive,–,–,–,–
–,inactive,–,–,inactive,–,–,–,–,–,–,O=C1Nc2ccc(F)cc2/C1=C\C(=O)c1cc(Cl)sc1Cl,inactive,inactive,inactive,inactive,inactive,–,–,–,–
2050 nM,inactive,1870 nM,1780 nM,inactive,3170 nM,2010 nM,–,–,–,–,COc1ccc(C(=O)Nc2ccc3c(c2)/C(=C/Nc2cccc(N4CCN(C)CC4)c2)C(=O)N3)cc1,–,–,–,–,–,–,–,–,–
–,inactive,–,–,inactive,–,–,–,–,–,–,O=C1Nc2ccc(F)cc2/C1=C\C(=O)c1nccs1,inactive,inactive,inactive,inactive,inactive,–,–,–,–
2030 nM,inactive,1630 nM,3030 nM,inactive,2670 nM,2150 nM,4430 nM,4750 nM,4400 nM,4440 nM,CN1CCN(c2cccc(N/C=C3\C(=O)Nc4ccc(NC(=O)c5c(F)cccc5F)cc43)c2)CC1,–,–,–,–,–,7860 nM,Active,–,–
3370 nM,inactive,5870 nM,5070 nM,inactive,6080 nM,9410 nM,–,–,–,–,CC(C)CC(=O)Nc1ccc2c(c1)/C(=C/Nc1cccc(N3CCN(C)CC3)c1)C(=O)N2,–,–,–,–,–,–,–,–,–
–,inactive,–,–,inactive,–,–,–,–,–,–,O=C1Nc2ccc(F)cc2/C1=C\C(=O)c1ccc(-n2ccnc2)cc1,inactive,inactive,inactive,inactive,inactive,–,–,–,–
1120 nM,inactive,1220 nM,2280 nM,inactive,4090 nM,760 nM,5310 nM,> 10000 nM,> 10000 nM,> 10000 nM,O=C1Nc2ccc(F)cc2/C1=C\C(=O)c1ccc2c(c1)OCO2,–,–,–,–,–,> 10000 nM,–,Active,Active
2370 nM,inactive,2730 nM,3090 nM,inactive,8020 nM,1410 nM,–,–,–,–,O=C1Nc2ccc(F)cc2/C1=C\C(=O)c1cnc2ccc(Cl)nn12,–,–,–,–,–,–,–,–,–
2440 nM,inactive,6580 nM,1860 nM,inactive,8990 nM,3010 nM,–,–,–,–,O=C1Nc2ccc(F)cc2/C1=C\C(=O)c1c[nH]c2ccccc12,–,–,–,–,–,–,–,–,–
1580 nM,inactive,3460 nM,3440 nM,inactive,6120 nM,1070 nM,–,–,–,–,O=C1Nc2ccc(F)cc2/C1=C\C(=O)c1ccc(O)cc1F,–,–,–,–,–,–,–,–,–
2750 nM,inactive,3220 nM,8780 nM,inactive,7750 nM,1840 nM,–,–,–,–,O=C1Nc2ccc(F)cc2/C1=C\C(=O)c1cccs1,–,–,–,–,–,–,–,–,–
–,inactive,–,–,inactive,–,–,–,–,–,–,O=C1Nc2ccc(F)cc2/C1=C\C(=O)c1ccccc1O,inactive,inactive,inactive,inactive,inactive,–,–,–,–
2140 nM,inactive,3560 nM,3100 nM,inactive,2660 nM,2450 nM,–,–,–,–,O=C1Nc2ccc(F)cc2/C1=C\C(=O)c1sccc1Cl,–,–,–,–,–,–,–,–,–
2910 nM,inactive,4280 nM,6720 nM,inactive,8500 nM,2740 nM,–,–,–,–,CN1CCN(c2cccc(N/C=C3\C(=O)Nc4ccc(NC(=O)c5cccc(F)c5)cc43)c2)CC1,–,–,–,–,–,–,–,–,–
–,inactive,–,–,inactive,–,–,–,–,–,–,O=C1Nc2ccc(F)cc2/C1=C\C(=O)c1ccco1,inactive,inactive,inactive,inactive,inactive,–,–,–,–
–,–,–,–,–,–,–,7590 nM,5820 nM,5340 nM,6810 nM,O=C1Nc2ccccc2/C1=C1/Nc2ccccc2/C1=N\O,inactive,inactive,inactive,inactive,inactive,5170 nM,–,Active,inactive
2090 nM,inactive,3860 nM,3990 nM,inactive,5900 nM,2320 nM,–,–,–,–,O=C1Nc2ccc([N+](=O)[O-])cc2/C1=C\C(=O)c1ccc(C2CCCCC2)cc1,–,–,–,–,–,–,–,–,–
–,inactive,–,–,inactive,–,4670 nM,–,–,–,–,CN1CCC(C(=O)Nc2ccc3c(c2)/C(=C/Nc2cccc(N4CCN(C)CC4)c2)C(=O)N3)CC1,–,inactive,inactive,inactive,inactive,–,–,–,–
2140 nM,inactive,2170 nM,2370 nM,inactive,2240 nM,2280 nM,–,–,–,–,CN1CCN(c2cccc(N/C=C3\C(=O)Nc4ccc(NC(=O)c5c(Cl)cccc5Cl)cc43)c2)CC1,–,–,–,–,–,–,–,–,–
2310 nM,inactive,2730 nM,2840 nM,inactive,4450 nM,2520 nM,–,–,–,–,O=C1Nc2ccc(F)cc2/C1=C\C(=O)c1ccc(C2CCCCC2)cc1,–,–,–,–,–,–,–,–,–
